Sampled rows, rich in hits. Any-hit rate of the full collection: about 1%.
ABCB1 block: blocks JC-1 efflux by human ABCB1 transporter; P08183; CCRF-Adr cells, flow cytometry; inhibition, % at 6.6 µM; 190,000 compounds, 0.067% hits; AID 1326; in the data active = inhibition above about 40%;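 also: 0% = vehicle and 100% = reference inhibitor; higher value means more JC-1 retained so stronger ABCB1 efflux block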
MT stabilizer: stabilizes microtubules in HeLa cells. % tubulin-high responders, % at 10 µM. 200,000 compounds, 0.83% hits. HeLa tubulin immunostaining HCS, 24 h; share of cells brighter than vehicle mean+2SD. AID 2205;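 active = plate Z-score above 3 for both tubulin-high and condensed-nucleus cell shares, with cell loss under 80%, at 10 µM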;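 also: anti alpha tubulin signal scored within the nucleus-defined area of each cell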
PKD1 inh: blocks activity of human protein kinase D1; Q15139; PKD1 kinase fluorescence polarization assay; inhibition, % (concentration not given with the values); 200,000 compounds, 0.056% hits; AID 797; in the data active = inhibition above about 50%
ABCG2 inh: human ABCG2 inhibition, ABCB1 as counter-screen. IgMXP3 cells, JC-1 efflux, flow cytometry. AID 1325. inhibition, % at 6.6 µM. 190,000 compounds, 0.1% hits;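 active = inhibition above 80%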;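 also: 0% = DMSO and 100% = nicardipine control wells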
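Assay system – ABCG2 IgMXP3 and barcoded ABCB1 CCRF-Adr cell mix · Input – 3 million cells/mL in well · Reagent – JC-1 fluorescent substrate · Compound – single test compound dose, 6.6 µM final · Timing – 10 min exposure at 25 °C with rotation, no wash · Detection – flow cytometry of retained JC-1 fluorescence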
bCat nuc transl: alters nuclear translocation of beta-catenin in HeLa cells; immunofluorescence imaging; nuclear translocation activity, % at 5 µM; 190,000 compounds, 0.3% hits;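 active = nuclear translocation activity above 50% at 5 µM, with a well cell count of 50 or more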;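 also: per-cell ratio of nuclear to cytoplasmic median beta-catenin stain intensity; plate controls were DMSO negative control for no effect and GSK-3 inhibitor IX positive control for full effect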
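Read-out: Nuclear/cytoplasmic beta-catenin signal ratio, % activation | Assay system: Human HeLa cell line | Times: 24 h compound exposure at 37°C, 5% CO2 | Signal: Fluorescence imaging of beta-catenin antibody stain plus DAPI | Dosing: 5 µM primary, 0.02–20 µM confirmation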
An asterisk follows results filed as active; nt = no result shown.

SMILES | ABCB1 block | MT stabilizer | PKD1 inh | ABCG2 inh | bCat nuc transl
CCN(CC)CCCNC1=C(Cl)C(=O)c2ccccc2C1=O | 0 | 43* | 0 | 1 | 1
N#CCCN(Cc1cccnc1)C(=O)Nc1cccc(Cl)c1 | 0 | 2 | 3 | 2 | 0
COc1cccc2cc(C(=O)N3CCc4ccccc4C3)c(=O)oc12 | 0 | 4 | -5 | 1 | 0
CCc1ccc(NC(=O)C(=O)NCCOc2ccccc2Cl)cc1 | 0 | 26* | 2 | 0 | 3
Cc1nn(-c2cccc(C(F)(F)F)c2)c(Cl)c1/C=N/Nc1cccc(C(=O)O)c1 | -2 | 1 | -10 | -10 | 0
O=C(NCc1cccnc1)/C(=C\c1ccc(-c2ccc(Br)cc2)o1)S(=O)(=O)c1ccccc1 | 0 | 47* | 0 | -1 | 3
CCOc1ccc2[nH]c(=O)c(CN(Cc3ccccc3OC)C(=O)c3ccccc3)cc2c1 | 8 | 24* | 5 | 7 | -2
COc1ccccc1N1CCN(C(=S)Nc2cccc(C)c2)CC1 | 0 | 8.7* | -2 | 3 | 6
Cc1nn(C)c(Sc2ccccn2)c1[N+](=O)[O-] | nt | nt | nt | nt | -1
Cc1ccc(-c2[nH]ncc2/C=N/n2c(COc3ccccc3C)nc3ccccc3c2=O)cc1 | 1 | 3 | 4 | -1 | 3
CCOC(=O)Cc1c(C)nc2c(-c3ccccc3)c[nH]n2c1=O | 0 | 19* | -16 | 0 | -1
C/C=C/COC(=O)c1[nH]c2c(c1C)C(=O)CC(c1ccc(N(C)C)cc1)C2 (configuration not stated) | 2 | 3 | -3 | 12 | 1
Cc1nc(N2CCN(Cc3ccc(Cl)cc3)CC2)c2oc3ccccc3c2n1 | nt | nt | nt | nt | 1
CC(C)=CCN1CCN(Cc2cc(F)ccc2-n2nc(C)cc2C)CC1CCO (configuration not stated) | 0 | 2 | 0 | 2 | 1
C=CCn1c(SCc2cc(C(C)=O)ccc2OCC)nc2ccccc2c1=O | 3 | 18* | 10 | 7 | 98*
COc1ccccc1-n1cnc2cc(NCc3ccccn3)ccc21 | 0 | 30* | -4 | 0 | nt
Cc1c(C(=O)OCC(C)C)[nH]c2c1C(=O)CC(c1ccco1)C2 (configuration not stated) | -1 | 3 | 11 | 1 | 183*
Nc1nn(-c2ccccc2)c(N)c1N=Nc1cccc(F)c1 | nt | nt | nt | nt | 58*
C/C=C/C=N/Nc1nc(C)cc(=O)[nH]1 | 0 | 2 | 1 | -1 | -4
COc1ccc(S(=O)(=O)N[C@H](C(=O)O)C(C)C)cc1 | 54* | 6 | 5 | -1 | -9
COc1ccccc1-c1nnc2sc(-c3cnccn3)nn12 | 1 | 2 | 4 | 42 | 3
O=C1/C(=C\c2ccc3ccccc3c2)CCCc2ccccc21 | 1 | 30* | -7 | 2 | 50*
Cc1ccccc1Cn1ccc(NC(=O)CCSc2nc(-c3ccco3)cc(C(F)(F)F)n2)n1 | 3 | 3 | -3 | 10 | nt
Nc1nn(-c2ccccc2)c(N)c1N=Nc1ccc2c(c1)OCO2 | 0 | 25* | -10 | -1 | 78*
CCNc1nc2nonc2nc1NCC | 0 | 6 | -3 | 0 | -7
SMILES | ABCB1 block | MT stabilizer | PKD1 inh | ABCG2 inh | bCat nuc transl
COc1ccc(Br)cc1/C=C/C(=O)c1ccc(NC(C)=O)cc1 | 0 | 8 | -12 | 4 | 52*
CCOc1c(Cl)cc(CNCC(O)c2ccccc2)cc1OC (configuration not stated) | 0 | 1 | -12 | 0 | 0
COc1cccc(-c2nn(C)c3sc(C(=O)N4CCN(c5ccccn5)CC4)cc23)c1 | 29 | 13* | -1 | 40 | 0
Cc1nc2ccc(NS(=O)(=O)c3c(C)c(C)cc(C)c3C)cc2s1 | 1 | 44* | 9 | 3 | 2
CCOC(=O)COc1cccc2c(=O)n(CC(=O)NCc3ccc4c(c3)OCO4)ccc12 | -1 | 19* | -4 | 0 | 64*
COc1ccccc1NC(=O)/C(C#N)=C/C=C/c1ccco1 | 2 | 41* | -5 | 27 | 61*
COc1ccccc1-c1nnc2sc(-c3ccc(N(C)C)cc3)nn12 | 0 | 8 | -4 | -1 | 74*
Cc1cccc(NC(=O)C2CCCN2/C=C/C(=O)C(F)(F)F)c1C (configuration not stated) | 4 | 4 | -7 | 22 | 0
COc1ccc(-c2nn3c(-c4cccc(C)c4)nnc3s2)cc1OC | nt | 33* | 5 | nt | nt
O=C(Nc1nccs1)c1cn(-c2ccccc2)nc1-c1ccccc1 | 0 | 34* | 1 | 1 | nt
Cc1nc(NC(=O)c2ccc(Cl)cc2)sc1-c1csc(Nc2cccc(F)c2)n1 | -1 | 40* | 12 | -2 | 6
Cc1ccc(S(=O)(=O)N2CCN(Cc3ccccc3)CC2)c(C)c1N(C)S(=O)(=O)c1ccccc1 | 4 | 3 | 3 | 11 | 3
CC1(C)Oc2ccc3ccc(=O)oc3c2-c2cn[nH]c21 | 0 | 3 | 90* | 2 | nt
CCCc1nnc(NC(=O)C(CC)OC(=O)c2cc(C)nc3ccccc23)s1 (configuration not stated) | 1 | 2 | 7 | 1 | 0
O=C(O)c1c(N2CCCCC2)ccc([N+](=O)[O-])c1N1CCCCC1 | nt | nt | nt | nt | 0
O=C(N/N=C/c1ccc2c(c1)OCO2)C1COc2ccccc2O1 (configuration not stated) | 0 | 41* | 5 | 2 | -2
Cc1ccc(NC(=S)/N=C(\N)Nc2nc(C)c3cc(C)ccc3n2)c(C)c1 | 0 | 3 | -13 | -2 | -2
O=C(NC1CC1)C1CCCN1S(=O)(=O)c1ccc2ccccc2c1 (configuration not stated) | 1 | 24* | -10 | 7 | 8
Cc1c(C(=O)OCC2CCCO2)[nH]c2c1C(=O)CC(c1ccco1)C2 (configuration not stated) | 1 | 40* | 5 | 9 | 89*
COc1cccc(C(=O)Nc2cc3c(cc2C(C)=O)OCCO3)c1 | 1 | 3 | 6 | 11 | nt
COc1cccc(N2CCN(c3ncnc4c3[nH]c3ccccc34)CC2C)c1 (configuration not stated) | 1 | 5 | -4 | 9 | -1
Cc1cc(C)c(C#N)c(SCC(=O)c2cc(C)n(CCc3ccccc3)c2C)n1 | 1 | 4 | -4 | 5 | -2

High-throughput results (PubChem)
